Data on one compound can be found in ChEMBL document CHEMBL2203099, “Identification of a crucial amino acid in the helix position 6.51 of human tachykinin neurokinin 1 and 3 receptors contributing to the insurmountable mode of antagonism by dual NK₁/NK₃ antagonists” (J Med Chem, 2012).

Where a SMILES comes first, the peptide text is derived from it. [ ]: non-standard residue; d: D form. NMeF = CN[C@@H](Cc1ccccc1)C(=O)O

In assay [1] the target is T1, Neuromedin-K receptor (Homo sapiens, UniProt P29371).
T1 sequence (P29371 whole entry): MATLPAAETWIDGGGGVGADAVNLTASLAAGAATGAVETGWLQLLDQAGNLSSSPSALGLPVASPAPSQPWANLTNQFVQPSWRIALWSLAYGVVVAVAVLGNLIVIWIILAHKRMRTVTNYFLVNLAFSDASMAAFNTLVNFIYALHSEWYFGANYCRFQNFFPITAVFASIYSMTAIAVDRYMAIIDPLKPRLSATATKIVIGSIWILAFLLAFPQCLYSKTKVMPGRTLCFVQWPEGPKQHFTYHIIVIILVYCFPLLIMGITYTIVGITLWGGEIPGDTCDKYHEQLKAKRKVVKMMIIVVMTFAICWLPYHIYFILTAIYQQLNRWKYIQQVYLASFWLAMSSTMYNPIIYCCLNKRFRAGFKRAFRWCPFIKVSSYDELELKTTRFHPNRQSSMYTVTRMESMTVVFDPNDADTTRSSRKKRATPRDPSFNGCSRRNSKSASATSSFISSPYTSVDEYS
In words: Agonist activity at wild type human NK3 receptor expressed in HEK293 cells assessed as [3H]IP accumulation after 45 mins. It is filed as functional, cell-based. The gist of the method:
(§1)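 Human NK3 (WT or point mutant) transiently transfected into HEK293 cells and labeled with 5 μCi/mL myo-[³H]inositol. Assay buffer HBSS/20 mM HEPES pH 7.4 with 8 mM LiCl. [MePhe⁷]NKB at 0.01 nM–1 μM for 45 min at 37 °C. Lysis in 20 mM formic acid; [³H]IP captured on yttrium silicate SPA beads. EC50 and Hill slope from a four-parameter fit. Emax given as % of the WT fitted maximum from the same day.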

The next assay has as its target Substance-P receptor (Homo sapiens, UniProt P25103). The assay is described as follows: Binding affinity at human NK1 receptor.
Assay [2] has as its target Neuromedin-K receptor (Homo sapiens, UniProt P29371, H316W). In words: Agonist activity at human NK3 H316W mutant expressed in HEK293 cells assessed as [3H]IP accumulation after 45 mins. It is filed as functional, cell-based. The gist of the method:
as §1

In assay [3] the target is Neuromedin-K receptor (Homo sapiens, UniProt P29371, H316F). The assay is described as follows: Agonist activity at human NK3 H316F mutant expressed in HEK293 cells assessed as [3H]IP accumulation after 45 mins. It is filed as functional, cell-based. In a few lines:
as §1

Assay [4] addresses Neuromedin-K receptor (Homo sapiens, UniProt P29371, Y247W). The assay is described as follows: Agonist activity at human NK3 Y247W mutant expressed in HEK293 cells assessed as [3H]IP accumulation after 45 mins. Type of assay: functional, cell-based. The gist of the method:
as §1

In assay [5] the target is Neuromedin-K receptor (Homo sapiens, UniProt P29371, Y247A). The assay is described as follows: Agonist activity at human NK3 Y247A mutant expressed in HEK293 cells assessed as [3H]IP accumulation after 45 mins. It is filed as functional, cell-based. The gist of the method: as §1
The target of assay [6] is Neuromedin-K receptor (Homo sapiens, UniProt P29371, Y247F). The assay is described as follows: Agonist activity at human NK3 Y247F mutant expressed in HEK293 cells assessed as [3H]IP accumulation after 45 mins. It is filed as functional, cell-based. The gist of the method:
as §1

Neuromedin-K receptor (Homo sapiens, UniProt P29371, H316W), sequence (P29371 whole entry H316W): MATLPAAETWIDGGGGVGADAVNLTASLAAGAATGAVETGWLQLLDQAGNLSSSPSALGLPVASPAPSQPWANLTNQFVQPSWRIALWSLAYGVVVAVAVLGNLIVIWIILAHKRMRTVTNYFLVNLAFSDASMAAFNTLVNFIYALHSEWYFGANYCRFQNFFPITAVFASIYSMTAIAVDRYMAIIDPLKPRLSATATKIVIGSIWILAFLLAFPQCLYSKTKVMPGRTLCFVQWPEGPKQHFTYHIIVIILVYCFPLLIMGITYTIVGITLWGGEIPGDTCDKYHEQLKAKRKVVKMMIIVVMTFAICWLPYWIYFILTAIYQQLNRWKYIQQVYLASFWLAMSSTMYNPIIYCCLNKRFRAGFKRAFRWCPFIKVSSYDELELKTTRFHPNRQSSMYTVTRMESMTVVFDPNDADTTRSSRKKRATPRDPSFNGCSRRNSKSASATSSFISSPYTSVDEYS
Neuromedin-K receptor (Homo sapiens, UniProt P29371, Y247A), sequence (P29371 whole entry Y247A): as the sequence (P29371 whole entry H316W) above, with Y247A, W316H counted along it
Neuromedin-K receptor (Homo sapiens, UniProt P29371, Y247W), sequence (P29371 whole entry Y247W): as the sequence (P29371 whole entry H316W) above, with Y247W, W316H counted along it
Neuromedin-K receptor (Homo sapiens, UniProt P29371, Y247F), sequence (P29371 whole entry Y247F): as the sequence (P29371 whole entry H316W) above, with Y247F, W316H counted along it
Neuromedin-K receptor (Homo sapiens, UniProt P29371, H316F), sequence (P29371 whole entry H316F): as the sequence (P29371 whole entry H316W) above, with W316F counted along it
Substance-P receptor, sequence (P25103 whole entry): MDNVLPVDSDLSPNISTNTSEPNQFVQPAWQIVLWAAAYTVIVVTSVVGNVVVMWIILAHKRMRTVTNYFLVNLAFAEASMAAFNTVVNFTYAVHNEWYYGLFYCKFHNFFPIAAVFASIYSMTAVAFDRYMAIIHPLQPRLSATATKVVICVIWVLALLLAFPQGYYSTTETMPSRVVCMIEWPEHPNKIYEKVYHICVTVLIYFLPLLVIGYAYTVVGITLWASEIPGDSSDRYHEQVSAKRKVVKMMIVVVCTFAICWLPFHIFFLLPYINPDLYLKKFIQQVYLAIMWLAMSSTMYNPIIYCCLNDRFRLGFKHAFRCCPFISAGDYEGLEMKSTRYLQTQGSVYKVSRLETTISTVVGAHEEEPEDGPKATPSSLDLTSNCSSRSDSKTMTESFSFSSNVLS

What is called EC50 is the concentration giving half of the maximal effect. The term Ki denotes a dissociation constant, usually derived from enzyme kinetics or from competition with a known ligand. In the case of `CSCC[C@H](NC(=O)[C@H](CC(C)C)NC(=O)CNC(=O)[C@H](Cc1ccccc1)N(C)C(=O)[C@H](Cc1ccccc1)NC(=O)[C@H](Cc1ccccc1)NC(=O)[C@H](CC(=O)O)NC(=O)[C@H](Cc1cnc[nH]1)NC(=O)[C@H](CCSC)NC(=O)[C@@H](N)CC(=O)O)C(N)=O` (H-DMHDFF[NMeF]GLM-NH2), the EC50 at Neuromedin-K receptor [1] is 0.71 nM; on Neuromedin-K receptor [2], 3.48 nM; at Neuromedin-K receptor [3] it was “Not Active”; at Neuromedin-K receptor [4], “Not Active”; at Neuromedin-K receptor [5], “Not Active”; at Neuromedin-K receptor [6] it was 2.22 nM. Also, the Ki on Substance-P receptor is > 10000 nM.
